IC50 data for 14 compounds are collected here from ChEMBL document CHEMBL1134850, “Biphenyl derivatives as novel dual NK(1)/NK(2)-receptor antagonists” (Bioorg Med Chem Lett, 2002).

One assay has as its target T1, Substance-K receptor (Homo sapiens, UniProt P21452).
T1 sequence (P21452 whole entry): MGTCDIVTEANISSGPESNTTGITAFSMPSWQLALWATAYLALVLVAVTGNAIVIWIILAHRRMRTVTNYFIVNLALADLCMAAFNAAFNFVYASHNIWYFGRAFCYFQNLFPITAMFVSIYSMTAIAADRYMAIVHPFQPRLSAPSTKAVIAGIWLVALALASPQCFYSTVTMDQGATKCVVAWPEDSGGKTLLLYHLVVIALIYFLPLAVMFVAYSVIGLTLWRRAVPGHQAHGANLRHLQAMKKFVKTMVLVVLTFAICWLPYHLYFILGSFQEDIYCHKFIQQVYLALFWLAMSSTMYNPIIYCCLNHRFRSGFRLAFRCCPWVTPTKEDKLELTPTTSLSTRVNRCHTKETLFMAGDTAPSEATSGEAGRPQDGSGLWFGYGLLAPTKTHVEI
Nature of the assay: Binding affinity was determined by measuring the inhibition of 125 I-NKA binding to transfected CHO cells expressing human recombinant Tachykinin receptor 2. It is filed as cell-based. Summed up:
(§1)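 Whole hNK2-transfected CHO cells (3 × 10⁵ per well) incubated 20 min at room temperature in 20 mM HEPES pH 7.4 with 2 mM MnSO₄ and 6 mM MgCl₂, 0.05 nM ¹²⁵I-NKA and varying test concentrations. Nonspecific binding defined with 50 nM NKA. Free ligand removed by rapid filtration, four ice-cold Tricine washes, filter-bound radioactivity by scintillation counting; triplicate samples.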
Turning to `COc1cc(C(=O)N(C)c2cc(C(=O)N[C@@H]3CCCCNC3=O)ccc2-c2ccc(Cl)cc2)cc(OC)c1OC`, the IC50 worked out at 0.162 µM.

Turning to `COc1cc(C(=O)Nc2cc(C(=O)NC3CCCCNC3=O)ccc2-c2ccc(Cl)cc2)cc(OC)c1OC` (centres undefined), the half-inhibitory concentration (IC50) was above 1 µM. Regarding `CN(C)C(=O)c1ccc(-c2ccc(Cl)cc2)c(N(C)C(=O)c2cc(C(F)(F)F)cc(C(F)(F)F)c2)c1`, the half-maximal inhibitory concentration (IC50) was 0.5 µM.

Take `COc1cc(C(=O)Nc2cc(C(=O)NC3CCCCC3)ccc2-c2ccc(Cl)cc2)cc(OC)c1OC`: the IC50 worked out at 0.03 µM. The same measure, in the same setting: as for `CN(O)C(=O)c1ccc(-c2ccc(Cl)cc2)c(N(C)C(=O)c2cc(C(F)(F)F)cc(C(F)(F)F)c2)c1`, the figure is above 1 µM; as for `CN(C)CCCNC(=O)c1ccc(-c2ccc(Cl)cc2)c(N(C)C(=O)c2cc(C(F)(F)F)cc(C(F)(F)F)c2)c1`, 0.108 µM; as for `CN(C(=O)c1cc(C(F)(F)F)cc(C(F)(F)F)c1)c1cc(C(=O)NC2CCCCC2)ccc1-c1ccc(Cl)cc1`, 0.051 µM.

The target of a further assay is T1, Substance-K receptor. Nature of the assay: Binding affinity by measuring the inhibition of 125 I-NKA binding to transfected CHO cells expressing human recombinant Tachykinin receptor 2. It counts as cell-based. Summed up: as §1
Turning to `Cc1ccc(-c2ccc(C(=O)N[C@@H]3CCCCNC3=O)cc2N(C)C(=O)c2cc(C(F)(F)F)cc(C(F)(F)F)c2)cc1`, the 50% inhibitory concentration (IC50) was 0.181 µM. In the case of `CN(C(=O)c1cc(C(F)(F)F)cc(C(F)(F)F)c1)c1cc(C(=O)N[C@@H]2CCCCNC2=O)ccc1-c1ccc(Cl)c(Cl)c1`, the IC50 came to 0.043 µM.

With `CN(C(=O)c1cc(C(F)(F)F)cc(C(F)(F)F)c1)c1cc(C(=O)N[C@@H]2CCCCNC2=O)ccc1-c1ccc(F)cc1`, the IC50 stood at 0.028 µM.

Take `CN(C(=O)c1cc(C(F)(F)F)cc(C(F)(F)F)c1)c1cc(C(=O)N[C@@H]2CCCCNC2=O)ccc1-c1ccc(Cl)cc1`: the 50% inhibitory concentration (IC50) came out at 0.07 µM. `CN(C(=O)c1ccccc1)c1cc(C(=O)NC2CCCCC2)ccc1-c1ccc(F)cc1`: the IC50 was above 1 µM.

Turning to `CN(C(=O)c1cc(C(F)(F)F)cc(C(F)(F)F)c1)c1cc(C(=O)NC2CCCCNC2=O)ccc1-c1ccccc1` (centres undefined), the IC50 is 0.56 µM.

Take `CN(C(=O)c1cc(C(F)(F)F)cc(C(F)(F)F)c1)c1cc(C(=O)NC2CCCCC2)ccc1-c1ccc(F)cc1`: the IC50 was found to be 0.168 µM.
